Test results published in ChEMBL document CHEMBL1128315, “1-(Fluorobenzyl)-4-amino-1H-1,2,3-triazolo[4,5-c]pyridines: synthesis and anticonvulsant activity” (1995).

Assays:
Rattus norvegicus [1] = test: Anticonvulsant activity against maximal electroshock-induced seizures in Wistar rats following p.o. administration.; type: functional; settings: po
How it was run: (§1)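 Male Charles River Wistar rats; maximal electroshock seizure test. Compounds given as solutions or fine dispersions in water or 0.5% methyl cellulose, micronized if not fully soluble. ED50 is the dose protecting 50% against hind limb extension, calculated by Miller–Tainter. Values with a standard error used four doses, at least 12 rats each. Values without one used three doses, six rats each.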

Rattus norvegicus [2] = test: Anticonvulsant activity against maximal electroshock-induced seizures in Wistar rats following i.p. administration.; type: functional; settings: ip; how it was run: as §1

## CCCNc1nccc2c1nnn2Cc1ccccc1F.Cl
Rattus norvegicus [1]
  ED50: > 25 mg/kg
Rattus norvegicus [2]
  ED50: 14.4 mg/kg

## Cl.Nc1nccc2c1nnn2Cc1ccccc1
Rattus norvegicus [1]
  ED50: 20 mg/kg
Rattus norvegicus [2]
  ED50: 8.7 mg/kg

## CNc1nccc2c1nnn2Cc1ccc(F)cc1.Cl
Rattus norvegicus [2]
  ED50: 17 mg/kg

## Cl.Fc1ccccc1Cn1nnc2c(NC3CC3)nccc21
Rattus norvegicus [2]
  ED50: 5.6 mg/kg

## O=C1NC(=O)C(c2ccccc2)(c2ccccc2)N1 [PHENYTOIN]
Rattus norvegicus [1]
  ED50: 20 mg/kg
Rattus norvegicus [2]
  ED50: 10 mg/kg

## CNc1nccc2c1nnn2Cc1cc(F)ccc1F.Cl
Rattus norvegicus [2]
  ED50: 5 mg/kg

## CNc1nccc2c1nnn2Cc1ccccc1.Cl
Rattus norvegicus [1]
  ED50: 10 mg/kg
Rattus norvegicus [2]
  ED50: 6.3 mg/kg

## CNc1nccc2c1nnn2Cc1ccccc1C(F)(F)F.Cl
Rattus norvegicus [2]
  ED50: > 25 mg/kg

## CNc1ncnc2c1ncn2Cc1ccccc1F [BW-A78U]
Rattus norvegicus [1]
  ED50: 2.5 mg/kg
Rattus norvegicus [2]
  ED50: 1.7 mg/kg

## CNc1nccc2c1nnn2Cc1cccc(F)c1.Cl
Rattus norvegicus [2]
  ED50: 10 mg/kg

## Cl.Fc1ccccc1Cn1nnc2c(NCC3CC3)nccc21
Rattus norvegicus [2]
  ED50: 40 mg/kg

## Cl.Nc1nccc2c1nnn2Cc1ccccc1F
Rattus norvegicus [1]
  ED50: 11.5 mg/kg
Rattus norvegicus [2]
  ED50: 28.4 mg/kg

## CCN(C)c1nccc2c1nnn2Cc1ccccc1F.Cl
Rattus norvegicus [2]
  ED50: > 25 mg/kg

## Cl.Nc1nccc2c1nnn2Cc1cc(F)ccc1F
Rattus norvegicus [2]
  ED50: 18 mg/kg

## CCNc1nccc2c1nnn2Cc1ccccc1F.Cl
Rattus norvegicus [1]
  ED50: 10 mg/kg
Rattus norvegicus [2]
  ED50: 8 mg/kg

## CC(C)Nc1nccc2c1nnn2Cc1ccccc1F.Cl
Rattus norvegicus [1]
  ED50: > 25 mg/kg
Rattus norvegicus [2]
  ED50: 14.2 mg/kg

## CNc1nccc2c1nnn2Cc1ccccc1F.Cl
Rattus norvegicus [1]
  ED50: 4.6 mg/kg
Rattus norvegicus [2]
  ED50: 4.6 mg/kg
